Data from publication PMC13077713 (Journal of medicinal chemistry, 2025).
“And” between values parts separate entries of the source, which are not always exact repeats. Identical values can stand only once. Like-named read-outs stand apart in the source and are kept apart here.

Columns and labels:
[1] = system: HBV DNA production in HepAD38 cells; assay: Anti-HBV activity; format: cell-based, Hepatitis B virus (HBV); conditions: for times less potent than GLP-26: HepAD38 vs GLP-26
[2] = system: human peripheral blood mononuclear (PBM) cells; assay: Cytotoxicity, CellTiter 96 cell proliferation assay, PBM cells; format: cell-based; conditions: read-out: Cytotoxicity, CC50 PBM; PBM cells
[3] = system: human T lymphoblast (CEM) cells; assay: Cytotoxicity, CellTiter 96 cell proliferation assay, CEM cells; format: cell-based; conditions: read-out: Cytotoxicity, CC50 CEM; CEM cells
[4] = system: African green monkey kidney (Vero) cells; assay: Cytotoxicity, CellTiter 96 cell proliferation assay, Vero cells; format: cell-based; conditions: read-out: Cytotoxicity, CC50 Vero; Vero cells
[5] = system: human hepatocellular carcinoma (HepG2) cells; assay: Cytotoxicity, CellTiter 96 cell proliferation assay, HepG2 cells; format: cell-based; conditions: read-out: Cytotoxicity, CC50 HepG2; HepG2 cells
[6] = Cytotoxicity, CellTiter 96 cell proliferation assay, PBM cells; format: cell-based, human; conditions: human, peripheral blood mononuclear (PBM) cells
[7] = Cytotoxicity, CellTiter 96 cell proliferation assay, CEM cells; format: cell-based, human; conditions: human, CEM T lymphoblast cells
[8] = Cytotoxicity, CellTiter 96 cell proliferation assay, Vero cells; format: cell-based, African green monkey; conditions: African green monkey, Vero kidney cells
[9] = Cytotoxicity, CellTiter 96 cell proliferation assay, HepG2 cells; format: cell-based, human; conditions: human, HepG2 hepatocellular carcinoma cells
Cp149 dimers [10] = target: T1, Cp149 dimers (Hepatitis B virus genotype D subtype ayw, UniProt P03146); assay: Mass photometry of Cp149 capsid assembly in the presence of CAM; format: biochemical, Hepatitis B virus (HBV); conditions: ρ = 3, assembled at 30 μM subunits, diluted to 0.18 μM; 57% without CAM
Cp149 dimers [11] = target: T1, Cp149 dimers; assay: Static SAXS of Cp149 capsid assembly in the presence of CAM; format: biochemical, Hepatitis B virus (HBV); conditions: ρ = 3, undiluted sample, 30 μM dimers; 1.54 cm^−1 without CAM
Cp149 dimers [12] = target: T1, Cp149 dimers; assay: Cryo-electron microscopy classification of Cp149 capsids assembled with CAM; format: biochemical, Hepatitis B virus (HBV); conditions: ρ = 3 (90 μM), 30 μM Cp149
In short: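 Cp149 was expressed in E. coli BL21 and purified as capsids. These were dissociated with 3 M urea and taken to subunits by SEC. Assembly was triggered manually by mixing 30 μM (1 mg/ml) dimers in 1 mM DTT, 20 mM Tris-HCl pH 7.5 with 200 mM ammonium acetate, with or without 90 μM CAM (ρ = 3). Samples were concentrated 11-fold, imaged by cryo-EM, and particles 2D-classified.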

Cp149 dimers [13] = target: T1, Cp149 dimers; conditions: for Rgw (mean radius of gyration, plateau) / 〈N〉w∞ (mean aggregation number at equilibrium) / Associated timescale of Rgw / Associated timescale of 〈N〉w: ρ = 3, 30 μM subunits, 200 mM ammonium acetate; for Rgw (mean radius of gyration, plateau): 37°C, ρ = 0: 176 ± 6 Å; for 〈N〉w∞ (mean aggregation number at equilibrium): ρ = 0: 156 ± 6; for Associated timescale of Rgw: ρ = 0: 237 ± 62 ms; for Associated timescale of 〈N〉w: ρ = 0: 699 ± 138 ms
[14] = target: preassembled HBV capsids (Cp149 protein) (Hepatitis B virus genotype D subtype ayw, UniProt P03146); conditions: 20 μM CAM
[15] = read-out: Anti-HBV activity EC50, HBV DNA production, HepAD38 cells
[16] = read-out: Anti-HBV activity EC90, HBV DNA production, HepAD38 cells
[17] = Hepatitis B virus, HePAD38, read-out: Anti-HBV activity EC50
[18] = Hepatitis B virus, HePAD38, read-out: Anti-HBV activity EC90

Chain of preassembled HBV capsids (Cp149 protein) (P03146 1-149): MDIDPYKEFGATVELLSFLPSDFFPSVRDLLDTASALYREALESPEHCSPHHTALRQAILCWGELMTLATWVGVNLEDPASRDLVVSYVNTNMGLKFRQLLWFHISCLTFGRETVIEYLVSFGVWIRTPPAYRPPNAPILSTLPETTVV
T1 sequence (P03146 1-149): as above

Cc1c(C(=O)C(=O)NCc2cn(CCCCCCn3cc(CNC(=O)C(=O)c4c(C)c(C(=O)Nc5ccc(F)c(F)c5)n(C)c4C)nn3)nn2)c(C)n(C)c1C(=O)Nc1ccc(F)c(F)c1 [Compound 6a, 4,4’-(2,2’-(((Hexane-1,6-diylbis(1H-1,2,3-triazole-1,4-diyl))bis(methylene))bis(azanediyl))bis(2-oxoacetyl))bis(N-(3,4-difluorophenyl)-1,3,5-trimethyl-1H-pyrrole-2-carboxamide)]
EC50 [1, 15]: 285 ± 21 nM | EC90 [1, 16]: > 10000 nM | CC50 [2]: > 100 µM | CC50 [3]: > 100 µM | CC50 [4]: > 100 µM | CC50 [5]: > 100 µM

Cc1c(C(=O)C(=O)NCc2cn(CCCCCCCCn3cc(CNC(=O)C(=O)c4c(C)c(C(=O)Nc5ccc(F)c(F)c5)n(C)c4C)nn3)nn2)c(C)n(C)c1C(=O)Nc1ccc(F)c(F)c1 [Compound 6b, 4,4’-(2,2’-(((Octane-1,8-diylbis(1H-1,2,3-triazole-1,4-diyl))bis(methylene))bis(azanediyl))bis(2-oxoacetyl))bis(N-(3,4-difluorophenyl)-1,3,5-trimethyl-1H-pyrrole-2-carboxamide)]
EC50 [1, 15]: 438 ± 211 nM | EC90 [1, 16]: 5520 nM | CC50 [2]: > 100 µM | CC50 [3]: > 100 µM | CC50 [4]: > 100 µM | CC50 [5]: > 100 µM

Cc1c(C(=O)C(=O)NCc2cn(CCCCCCCCCCn3cc(CNC(=O)C(=O)c4c(C)c(C(=O)Nc5ccc(F)c(F)c5)n(C)c4C)nn3)nn2)c(C)n(C)c1C(=O)Nc1ccc(F)c(F)c1 [Compound 6c, 4,4’-(2,2’-(((Decane-1,10-diylbis(1H-1,2,3-triazole-1,4-diyl))bis(methylene))bis(azanediyl))bis (2-oxoacetyl))bis(N-(3,4-difluorophenyl)-1,3,5-trimethyl-1H-pyrrole-2-carboxamide)]
EC50 [1, 15]: 4 ± 1 nM | EC90 [1, 16]: 140 ± 110 nM | CC50 [2]: > 100 µM | CC50 [3]: > 100 µM | CC50 [4]: > 100 µM | CC50 [5]: > 100 µM

Cc1c(C(=O)C(=O)NCc2cn(CCCCCCCCCCCCn3cc(CNC(=O)C(=O)c4c(C)c(C(=O)Nc5ccc(F)c(F)c5)n(C)c4C)nn3)nn2)c(C)n(C)c1C(=O)Nc1ccc(F)c(F)c1 [Compound 6d, 4,4’-(2,2’-(((Dodecane-1,12-diylbis(1H-1,2,3-triazole-1,4-diyl))bis (methylene))bis(azanediyl))bis(2-oxoacetyl))bis(N-(3,4-difluorophenyl)-1,3,5-trimethyl-1H-pyrrole-2-carboxamide)]
times more potent than reference compound GLP-26 ([1]; HepAD38 EC50 vs GLP-26): 80 times | EC50 [1, 15]: 0.1 nM | EC90 [1, 16]: 8 ± 1 nM | CC50 [2]: 63.4 ± 40.6 µM | CC50 [3]: 42.8 ± 0.6 µM | CC50 [4]: > 100 µM | CC50 [5]: > 100 µM

Cc1c(C(=O)C(=O)NCc2cn(CCCCCCCCCCCCCCCCn3cc(CNC(=O)C(=O)c4c(C)c(C(=O)Nc5ccc(F)c(F)c5)n(C)c4C)nn3)nn2)c(C)n(C)c1C(=O)Nc1ccc(F)c(F)c1 [Compound 6f, 4,4’-(2,2’-(((Hexadecane-1,16-diylbis(1H-1,2,3-triazole-1,4-diyl))bis(methylene))bis(azanediyl))bis(2-oxoacetyl))bis(N-(3,4-difluorophenyl)-1,3,5-trimethyl-1H-pyrrole-2-carboxamide)]
times less potent than GLP-26 [1]: 2–3 times | EC50 [1, 15]: 18 ± 11 nM | EC90 [1, 16]: 130 ± 60 nM | CC50 [2]: > 100 µM | CC50 [3]: > 100 µM | CC50 [4]: > 100 µM | CC50 [5]: > 100 µM

Cc1c(C(=O)C(=O)NCc2cn(CCCCCCCCCCCCCCCCCCn3cc(CNC(=O)C(=O)c4c(C)c(C(=O)Nc5ccc(F)c(F)c5)n(C)c4C)nn3)nn2)c(C)n(C)c1C(=O)Nc1ccc(F)c(F)c1 [Compound 6g, 4,4’-(2,2’-(((Octadecane-1,18-diylbis(1H-1,2,3-triazole-1,4-diyl))bis(methylene))bis(azanediyl))bis(2-oxoacetyl))bis(N-(3,4-difluorophenyl)-1,3,5-trimethyl-1H-pyrrole-2-carboxamide)]
times less potent than GLP-26 [1]: 2–3 times | EC50 [1, 15]: 25 ± 24 nM | EC90 [1, 16]: 380 ± 10 nM | CC50 [2]: > 100 µM | CC50 [3]: > 100 µM | CC50 [4]: > 100 µM | CC50 [5]: > 100 µM

Cc1c(C(=O)C(=O)NCc2c[nH]nn2)c(C)n(C)c1C(=O)Nc1ccc(F)c(F)c1 [Compound 7, 4-(2-(((1H-1,2,3-triazol-4-yl)methyl)amino)-2-oxoacetyl)-N-(3,4-difluorophenyl)-1,3,5-trimethyl-1H-pyrrole-2-carboxamide]
EC50 [1, 17]: 47 ± 42 nM | EC90 [1, 18]: 580 ± 30 nM | SI: Selectivity index ([1]; toxicity in HepG2 / activity in HepAD38): >2128 | CC50 [6]: 74 ± 14 µM | CC50 [7]: 67.8 ± 19.6 µM | CC50 [8]: > 100 µM | CC50 [9]: > 100 µM

CCCCCCCCCCCCn1cc(CNC(=O)C(=O)c2c(C)c(C(=O)Nc3ccc(F)c(F)c3)n(C)c2C)nn1 [Compound 10, N-(3,4-difluorophenyl)-4-(2-(((1-dodecyl-1H-1,2,3-triazol-4-yl)methyl)amino)-2-oxoacetyl)-1,3,5-trimethyl-1H-pyrrole-2-carboxamide]
EC50 [1, 17]: 307 ± 153 nM | EC90 [1, 18]: 970 ± 130 nM | CC50 [6]: 1.6 ± 0.6 µM | CC50 [7]: 9.9 ± 4.6 µM | CC50 [8]: 10.4 ± 9 µM | CC50 [9]: 30.5 ± 25.6 µM

C#CCNC(=O)C(=O)c1c(C)c(C(=O)Nc2ccc(F)c(F)c2)n(C)c1C [GLP-26]
EC50 [1, 15]: 8 ± 1 nM | EC90 [1, 16]: 70 ± 20 nM | CC50 [2]: > 100 µM | CC50 [3]: > 100 µM | CC50 [4]: 30.5 ± 6.7 µM | CC50 [5]: > 100 µM | capsid-sized events (Cp149 dimers [10]): 27% | SAXS intensity at zero angle I(0) (Cp149 dimers [11]): 1.86 cm⁻¹ | larger objects with an ellipsoidal appearance (2D classification) (Cp149 dimers [12]): 17.5% | objects that appeared to be T = 3 capsids (2D classification) (Cp149 dimers [12]): 1.8% | objects very similar to T = 4 capsids (2D classification) (Cp149 dimers [12]): 81.3% | Subunit binding energies −Δg (Cp149 dimers [13]): 10.4 kT | Rgw (mean radius of gyration, plateau) (Cp149 dimers [13]): 180 Å and 180 ± 1Å | 〈N〉w∞ (mean aggregation number at equilibrium) (Cp149 dimers [13]): 190 and 190 ± 11 | Associated timescale of Rgw (Cp149 dimers [13]): 116 ± 63 ms | Associated timescale of 〈N〉w (Cp149 dimers [13]): 487 ± 178 ms | Radius (DLS, table) ([14]; 7.5 μM Cp149, 30 min, 1% DMSO control 24.6 ± 3.4): 53.0 ± 13.6 nM | PD (polydispersity) ([14]; 7.5 μM Cp149, 30 min, 1% DMSO control 32.3 ± 18.6): 26.8 ± 9.8% | average particle radius (DLS, text) ([14]; 1% DMSO control 24.6 nm): 53.0 nm

Cc1cc(NC(=O)c2cccc(S(=O)(=O)N[C@H]3CCOC3)c2)ccc1F [JNJ-632]
Subunit binding energies −Δg (Cp149 dimers [13]): 15.8 kT | Rgw (mean radius of gyration, plateau) (Cp149 dimers [13]): 176 ± 0.5 Å | 〈N〉w∞ (mean aggregation number at equilibrium) (Cp149 dimers [13]): 150 ± 4 | Associated timescale of Rgw (Cp149 dimers [13]): 100 ± 24 ms | Associated timescale of 〈N〉w (Cp149 dimers [13]): 273 ± 46 ms
